From ChEMBL document CHEMBL2016458, “Design and optimization of quinazoline derivatives as melanin concentrating hormone receptor 1 (MCHR1) antagonists” (Bioorg Med Chem Lett, 2012)
Converted amounts (≈) assume the structure as drawn.

Target: T1, Melanin-concentrating hormone receptor 1 (Homo sapiens, UniProt Q99705)
Assay: biochemical
Type: cell-based, CHO-K1
Settings: not given

T1 sequence (Q99705 whole entry): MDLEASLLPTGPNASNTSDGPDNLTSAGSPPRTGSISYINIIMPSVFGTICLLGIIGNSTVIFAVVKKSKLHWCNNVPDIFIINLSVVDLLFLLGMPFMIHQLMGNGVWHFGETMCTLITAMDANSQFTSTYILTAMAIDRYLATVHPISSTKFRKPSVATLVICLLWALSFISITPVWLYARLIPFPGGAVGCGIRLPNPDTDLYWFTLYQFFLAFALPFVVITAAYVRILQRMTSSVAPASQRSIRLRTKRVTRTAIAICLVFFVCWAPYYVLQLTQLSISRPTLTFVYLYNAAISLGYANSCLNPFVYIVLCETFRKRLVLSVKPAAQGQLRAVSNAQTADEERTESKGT

Which IC50 does the source give for `Cc1nc(N2CCC(O)CC2)nc2ccc(NC(=O)COc3ccc(Cl)cc3)cc12` here?
Its IC50 is 150 nM.

For `Cc1nc(N2CCN(C3CCOCC3)CC2)nc2ccc(NC(=O)COc3ccc(Cl)cc3)cc12`, which IC50 is on record?
The IC50 was 45 nM.

With `COC1CCN(c2nc(C)c3cc(NC(=O)COc4ccc(Cl)cc4)ccc3n2)CC1` as the compound, how does the IC50 read?
Its IC50 is 213 nM.

Which IC50 does the source give for `CCC1(O)CCN(c2nc(C)c3cc(NC(=O)COc4ccc(Cl)cc4)ccc3n2)CC1` here?
The IC50 was 208 nM.

With `Cc1nc(N2CCC(O)(C3CCCCC3)CC2)nc2ccc(NC(=O)COc3ccc(OC(F)(F)F)cc3)cc12` as the compound, how does the IC50 read?
Its IC50 is 327 nM.

For `Cc1nc(N2CCN(C(=O)C3CCCCC3)CC2)nc2ccc(NC(=O)COc3ccc(Cl)cc3)cc12`, which IC50 is on record?
The IC50 was 116 nM.

With `Cc1nc(N2CCN(C(=O)C3CC3)CC2)nc2ccc(NC(=O)COc3ccc(Cl)cc3)cc12` as the compound, how does the IC50 read?
The IC50 was 251 nM.

For `COCC(=O)N1CCN(c2nc(C)c3cc(NC(=O)COc4ccc(Cl)cc4)ccc3n2)CC1`, which IC50 is on record?
The IC50 was 215 nM.

For `Cc1nc(N2CCC(N3CCOCC3)CC2)nc2ccc(NC(=O)COc3ccc(OC(F)(F)F)cc3)cc12`, which IC50 is on record?
The IC50 was 6 nM.

With `Cc1nc(N2CCC(O)(C3CC3)CC2)nc2ccc(NC(=O)COc3ccc(OC(F)(F)F)cc3)cc12` as the compound, how does the IC50 read?
The IC50 was 101 nM.

Which IC50 does the source give for `Cc1nc(N2CCN(C(=O)C3CC3)CC2)nc2ccc(NC(=O)COc3ccc(OC(F)(F)F)cc3)cc12` here?
The IC50 was 49 nM.

For `CCC1(O)CCN(c2nc(C)c3cc(NC(=O)COc4ccc(OC(F)(F)F)cc4)ccc3n2)CC1`, which IC50 is on record?
The IC50 was 116 nM.

With `Cc1nc(N2CCC(C(=O)N(C)C)CC2)nc2ccc(NC(=O)COc3ccc(OC(F)(F)F)cc3)cc12` as the compound, how does the IC50 read?
The IC50 was 47 nM.

Test system: not listed separately
Assay: Tmax in Swiss albino mouse brain at 30 mg/kg, po
Type: ADME, organism-based
Parameters: dose 30 mg/kg, route oral
Settings: not given
Outline: (§1)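 Swiss Albino mice given a single oral dose of 30 mg/kg. Plasma and brain were sampled over 0–8 h. AUC(0–8), Cmax, Tmax and t1/2 were derived for each matrix.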

Which Tmax does the source give for `Cc1nc(N2CCC(N3CCOCC3)CC2)nc2ccc(NC(=O)COc3ccc(OC(F)(F)F)cc3)cc12` here?
Its Tmax is 1 h.

Test system: not listed separately
Assay: Solubility of the compound in 5% DMSO and 95% PBS after overnight incubation using plate shaker
Type: physicochemical
Settings: 5% DMSO and 95% PBS; read-out: solubility
Outline: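 A 10 mM DMSO stock was diluted into PBS to a final 500 µM (5% DMSO). The mix was left to precipitate overnight at RT on a plate shaker, then centrifuged. Supernatant absorbance was read at 260, 280 and 620 nm. Solubility is the absorbance ratio of PBS supernatant to an acetonitrile reference (100 and 500 µM). The 620 nm reading was used to exclude visible contamination.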

Which solubility does the source give for `Cc1nc(N2CCN(C3CCOCC3)CC2)nc2ccc(NC(=O)COc3ccc(Cl)cc3)cc12` here?
The solubility was 15 µM (≈ 7.44 µg/mL).

For `Cc1nc(N2CCC(N3CCOCC3)CC2)nc2ccc(NC(=O)COc3ccc(OC(F)(F)F)cc3)cc12`, which solubility is on record?
Its solubility is 12 µM (≈ 6.55 µg/mL).

Which solubility does the source give for `Cc1nc(N2CCN(C(=O)C3CC3)CC2)nc2ccc(NC(=O)COc3ccc(OC(F)(F)F)cc3)cc12` here?
Its solubility is 8 µM (≈ 4.24 µg/mL).

Test system: not listed separately
Assay: Half life in Swiss albino mouse plasma at 30 mg/kg, po
Type: ADME, organism-based
Parameters: dose 30 mg/kg, route oral
Settings: not given
Outline: as §1

For `Cc1nc(N2CCC(N3CCOCC3)CC2)nc2ccc(NC(=O)COc3ccc(OC(F)(F)F)cc3)cc12`, which half-life is on record?
The half-life was 3 h.

Test system: not listed separately
Assay: Tmax in Swiss albino mouse plasma at 30 mg/kg, po
Type: ADME, organism-based
Parameters: dose 30 mg/kg, route oral
Settings: not given
Outline: as §1

With `Cc1nc(N2CCC(N3CCOCC3)CC2)nc2ccc(NC(=O)COc3ccc(OC(F)(F)F)cc3)cc12` as the compound, how does the Tmax read?
The Tmax was 1 h.

Test system: not listed separately
Assay: Cmax in Swiss albino mouse plasma at 30 mg/kg, po
Type: ADME, organism-based
Parameters: dose 30 mg/kg, route oral
Settings: not given
Outline: as §1

Which Cmax does the source give for `Cc1nc(N2CCC(N3CCOCC3)CC2)nc2ccc(NC(=O)COc3ccc(OC(F)(F)F)cc3)cc12` here?
The Cmax was 430 nM.

Test system: not listed separately
Assay: Metabolic stability in mouse liver microsomes assessed as compound remaining at 10 uM after 30 mins by HPLC analysis
Type: ADME, Microsome
Settings: read-out: Stability
Outline: (§2)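 Compound at 10 µM was incubated with 1 mg/ml mouse or pooled human liver microsomes in 0.1 M phosphate buffer, pH 7.4. Reaction was started with NADPH and run 30 min at 37 °C. Result is % parent remaining.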

For `Cc1nc(N2CCN(C3CCOCC3)CC2)nc2ccc(NC(=O)COc3ccc(Cl)cc3)cc12`, which remaining at 0.5 h, 10 µM is on record?
Its remaining at 0.5 h, 10 µM is 1%.

For `Cc1nc(N2CCN(C(=O)C3CC3)CC2)nc2ccc(NC(=O)COc3ccc(OC(F)(F)F)cc3)cc12`, which remaining at 0.5 h, 10 µM is on record?
Its remaining at 0.5 h, 10 µM is 43%.

Test system: not listed separately
Assay: Cmax in Swiss albino mouse brain at 30 mg/kg, po
Type: ADME, organism-based
Parameters: dose 30 mg/kg, route oral
Settings: not given
Outline: as §1

With `Cc1nc(N2CCC(N3CCOCC3)CC2)nc2ccc(NC(=O)COc3ccc(OC(F)(F)F)cc3)cc12` as the compound, how does the Cmax read?
Its Cmax is 2660 nM.

Test system: not listed separately
Assay: AUC (0 to 8 hrs) in Swiss albino mouse plasma at 30 mg/kg, po
Type: ADME, organism-based
Parameters: time < 8 hr, dose 30 mg/kg, route oral
Settings: not given
Outline: as §1

Which AUC(0-t) at 8 h does the source give for `Cc1nc(N2CCC(N3CCOCC3)CC2)nc2ccc(NC(=O)COc3ccc(OC(F)(F)F)cc3)cc12` here?
The AUC(0-t) at 8 h was 1.02 µM·h.

Test system: Mus musculus
Assay: Antiobesity activity in diet induced obese C57BL/6J mouse assessed as decrease in body weight at 30 mg/kg, po bid for 14 days measured at day 14 relative to control
Type: functional
Parameters: scale not given: the % may be the effect or the level left
Settings: not given
Outline: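 C57BL/6J mice were fed a high-fat diet (60% calories from fat) for about 3 months, to roughly 45 g average body weight. Animals were grouped by initial weight. Dosing was oral, 30 mg/kg twice daily for 14 days, against vehicle controls (n = 12). Body weight and food intake were recorded daily.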

With `Cc1nc(N2CCC(N3CCOCC3)CC2)nc2ccc(NC(=O)COc3ccc(OC(F)(F)F)cc3)cc12` as the compound, how does the Activity read?
The Activity was 12%.

Test system: not listed separately
Assay: Half life in Swiss albino mouse brain at 30 mg/kg, po
Type: ADME, organism-based
Parameters: dose 30 mg/kg, route oral
Settings: not given
Outline: as §1

For `Cc1nc(N2CCC(N3CCOCC3)CC2)nc2ccc(NC(=O)COc3ccc(OC(F)(F)F)cc3)cc12`, which half-life is on record?
The half-life was 1.7 h.

Test system: not listed separately
Assay: Stability in mouse blood assessed as compound remaining after 30 mins by HPLC analysis
Type: ADME, tissue-based
Settings: read-out: Stability

With `Cc1nc(N2CCC(N3CCOCC3)CC2)nc2ccc(NC(=O)COc3ccc(OC(F)(F)F)cc3)cc12` as the compound, how does the remaining at 0.5 h read?
The remaining at 0.5 h was 29%.

Test system: not listed separately
Assay: AUC (0 to 8 hrs) in Swiss albino mouse brain at 30 mg/kg, po
Type: ADME, organism-based
Parameters: time < 8 hr, dose 30 mg/kg, route oral
Settings: not given
Outline: as §1

With `Cc1nc(N2CCC(N3CCOCC3)CC2)nc2ccc(NC(=O)COc3ccc(OC(F)(F)F)cc3)cc12` as the compound, how does the AUC(0-t) at 8 h read?
Its AUC(0-t) at 8 h is 6.21 µM·h.

Target: T1, Melanin-concentrating hormone receptor 1
Assay: Antagonist activity at human MCHR1 expressed in CHO-K1 cells assessed as inhibition of MCH peptide mediated response measuring [3H]inositol phosphate production by IP3-SPA-YSI assay
Type: functional, cell-based
Settings: not given

For `Cc1nc(N2CCC(O)CC2)nc2ccc(NC(=O)COc3ccc(Cl)cc3)cc12`, which IC50 is on record?
The IC50 was 163 nM.

For `Cc1nc(N2CCN(C3CCOCC3)CC2)nc2ccc(NC(=O)COc3ccc(Cl)cc3)cc12`, which IC50 is on record?
The IC50 was 115 nM.

With `COC1CCN(c2nc(C)c3cc(NC(=O)COc4ccc(Cl)cc4)ccc3n2)CC1` as the compound, how does the IC50 read?
Its IC50 is 181 nM.

Which IC50 does the source give for `CCC1(O)CCN(c2nc(C)c3cc(NC(=O)COc4ccc(Cl)cc4)ccc3n2)CC1` here?
Its IC50 is 384 nM.

With `Cc1nc(N2CCC(O)(C3CCCCC3)CC2)nc2ccc(NC(=O)COc3ccc(OC(F)(F)F)cc3)cc12` as the compound, how does the IC50 read?
The IC50 was 156 nM.

For `Cc1nc(N2CCN(C(=O)C3CCCCC3)CC2)nc2ccc(NC(=O)COc3ccc(Cl)cc3)cc12`, which IC50 is on record?
Its IC50 is 1040 nM.

For `Cc1nc(N2CCN(C(=O)C3CC3)CC2)nc2ccc(NC(=O)COc3ccc(Cl)cc3)cc12`, which IC50 is on record?
Its IC50 is 146 nM.

With `COCC(=O)N1CCN(c2nc(C)c3cc(NC(=O)COc4ccc(Cl)cc4)ccc3n2)CC1` as the compound, how does the IC50 read?
The IC50 was 295 nM.

Which IC50 does the source give for `Cc1nc(N2CCC(N3CCOCC3)CC2)nc2ccc(NC(=O)COc3ccc(OC(F)(F)F)cc3)cc12` here?
The IC50 was 16 nM.

With `Cc1nc(N2CCC(O)(C3CC3)CC2)nc2ccc(NC(=O)COc3ccc(OC(F)(F)F)cc3)cc12` as the compound, how does the IC50 read?
The IC50 was 33 nM.

For `Cc1nc(N2CCN(C(=O)C3CC3)CC2)nc2ccc(NC(=O)COc3ccc(OC(F)(F)F)cc3)cc12`, which IC50 is on record?
The IC50 was 30 nM.

For `CCC1(O)CCN(c2nc(C)c3cc(NC(=O)COc4ccc(OC(F)(F)F)cc4)ccc3n2)CC1`, which IC50 is on record?
Its IC50 is 59 nM.

For `Cc1nc(N2CCC(C(=O)N(C)C)CC2)nc2ccc(NC(=O)COc3ccc(OC(F)(F)F)cc3)cc12`, which IC50 is on record?
The IC50 was 18 nM.

Test system: not listed separately
Assay: Metabolic stability in human liver microsomes assessed as compound remaining at 10 uM after 30 mins by HPLC analysis
Type: ADME, Microsome
Settings: read-out: Stability
Outline: as §2

Which remaining at 0.5 h, 10 µM does the source give for `Cc1nc(N2CCN(C3CCOCC3)CC2)nc2ccc(NC(=O)COc3ccc(Cl)cc3)cc12` here?
The remaining at 0.5 h, 10 µM was 39%.

For `Cc1nc(N2CCN(C(=O)C3CC3)CC2)nc2ccc(NC(=O)COc3ccc(OC(F)(F)F)cc3)cc12`, which remaining at 0.5 h, 10 µM is on record?
Its remaining at 0.5 h, 10 µM is 59%.
